TRPC4 agonist: activators of mouse TRPC4 channel | Q9QUQ5 | HEK293 TRPC4beta/mu-opioid, Fluo4 calcium fluorescence; stronger effect = higher value | B-score at 10 µM | hit rate 0.49% among 310,000;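 active = B-score above 5 SD of library B-scores, and initial fluorescence ratio not above library mean plus 5 SD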;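 note: positive B-score marks a calcium rise read as TRPC4 activation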
Target sequence (Q9QUQ5 whole entry, looked up): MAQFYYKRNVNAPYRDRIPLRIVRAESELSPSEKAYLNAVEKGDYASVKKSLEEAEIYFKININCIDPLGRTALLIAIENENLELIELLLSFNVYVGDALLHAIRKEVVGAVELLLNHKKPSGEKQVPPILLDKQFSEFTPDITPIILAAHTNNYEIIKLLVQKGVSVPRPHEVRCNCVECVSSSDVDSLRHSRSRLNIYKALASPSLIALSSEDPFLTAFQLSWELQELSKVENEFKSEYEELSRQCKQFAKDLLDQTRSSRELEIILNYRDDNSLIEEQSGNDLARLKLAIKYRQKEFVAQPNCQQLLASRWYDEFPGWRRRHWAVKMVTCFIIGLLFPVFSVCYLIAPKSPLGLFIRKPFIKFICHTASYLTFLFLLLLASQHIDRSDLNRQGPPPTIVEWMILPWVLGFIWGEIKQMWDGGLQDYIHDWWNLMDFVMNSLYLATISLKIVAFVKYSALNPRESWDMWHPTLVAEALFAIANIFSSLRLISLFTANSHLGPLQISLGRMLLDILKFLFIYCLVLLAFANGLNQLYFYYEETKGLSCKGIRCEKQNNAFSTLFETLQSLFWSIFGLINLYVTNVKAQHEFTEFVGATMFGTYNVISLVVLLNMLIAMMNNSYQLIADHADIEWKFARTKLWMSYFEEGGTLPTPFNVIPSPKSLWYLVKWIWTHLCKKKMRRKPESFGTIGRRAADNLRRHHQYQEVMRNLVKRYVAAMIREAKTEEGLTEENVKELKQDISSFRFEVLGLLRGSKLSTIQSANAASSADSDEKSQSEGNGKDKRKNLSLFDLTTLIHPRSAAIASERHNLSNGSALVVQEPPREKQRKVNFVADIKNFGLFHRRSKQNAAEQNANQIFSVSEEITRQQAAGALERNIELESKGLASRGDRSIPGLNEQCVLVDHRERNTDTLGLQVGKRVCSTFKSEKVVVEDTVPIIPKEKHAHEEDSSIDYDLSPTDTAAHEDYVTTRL
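System – HEK293 cells stably co-expressing mouse TRPC4beta and mu-opioid receptor · Signal – Fluo4 calcium-sensitive dye fluorescence, kinetic, 1 Hz baseline · Benchmarks – buffer (low) and maximal DAMGO (high) · Read-out – B score of integrated fluorescence ratio per well · Incubation – dye loading 45 min room temperature, 110 s kinetic read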
TRPC4 inh: inhibitors of mouse TRPC4 channel; hit rate 0.39% among 300,000; B-score at 10 µM; Q9QUQ5; HEK293 TRPC4beta/mu-opioid, DAMGO-evoked Fluo4 calcium flux; stronger effect = lower value;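 active = B-score over 3 SD under the library average, no early fluorescence shift, positive overall ratio signal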
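Signal: kinetic Fluo4 fluorescence imaging of calcium influx. Material: stable TRPC4beta/mu-opioid receptor HEK293 cells. Probe or stimulus: DAMGO in two steps, submaximal then maximal.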
TRPC6 activator: mouse TRPC6 channel activation. hit rate 0.13% among 310,000. Q61143. HEK293-TRPC6 membrane potential dye fluorescence; stronger effect = higher value. B-score at 10 µM. AID 2550;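 active = B-score of the integrated fluorescence ratio above library mean plus 3 SD, and starting fluorescence ratio within library mean plus 5 SD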;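 note: higher score means more depolarization so channel activation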
TRPC4 PAM: allosterically enhances the mouse TRPC4 cation channel. HEK293 TRPC4beta/mu-opioid, DAMGO EC20, Fluo-4 Ca2+ flux; stronger effect = higher value. B-score at 10 µM. hit rate 0.42% among 310,000;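 active = B-score of calcium response area above 5 SD of library B-scores, with initial fluorescence ratio within 5 SD of library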
TRPC6 inhibitor: inhibitors of mouse TRPC6 channel. Q61143. HEK293-TRPC6, membrane potential dye, ACh-evoked depolarization; stronger effect = lower value. B-score at 10 µM. hit rate 1.1% among 310,000. AID 2553;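 active = B-score under library mean minus 3 SD, initial fluorescence not abnormally high, positive integrated signal ratio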;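 note: B-score derived from integrated fluorescence ratio over the kinetic read; more negative B-score means stronger inhibition of depolarization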
TRPC4 spec 2: second check of whether TRPC6 inhibitors also affect mouse TRPC4 | AID 2776 | inhibition, % at 10 µM | HEK293 TRPC4/MOR, membrane potential dye fluorescence; channel activated by saturating DAMGO dose | shares compounds with TRPC6 inhibitor | hit rate 42% among 920;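 active = compounds whose fluorescence signal differed from control wells by over 3 SD, either direction, in both duplicate plates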
TRPC4 spec: mouse TRPC4 off-target activity of TRPC6 inhibitors; shares compounds with TRPC6 inhibitor; HEK293 TRPC4/mu-opioid, membrane potential fluorescence; activity change, negative = inhibition, % at 10 µM; hit rate 61% among 920; AID 2777;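 active = rise or fall in signal beyond 3 SD of buffer-only wells in both replicate plates, either sign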;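 note: integrated kinetic ratio of fluorescence range over baseline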
HEK293 MPD ctr 2-1: second check of TRPC6 inhibitor effects in parental HEK293 cells; shares compounds with TRPC6 inhibitor; parental HEK293 membrane potential dye fluorescence; maximal acetylcholine challenge after compound addition; signal change vs control, % at 10 µM; hit rate 31% among 920; AID 2779;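 active = membrane potential signal moving either way by over 3 SD of the maximum-effect control, in both duplicate plates, meaning non-specific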
HEK293 MPD ctr-1: counter-screen for TRPC6 inhibitors: effect in parental HEK293 cells; shares compounds with TRPC6 inhibitor; parental HEK293 membrane potential dye fluorescence; membrane potential signal change, % at 10 µM; hit rate 60% among 920; AID 2780;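 active = membrane potential signal shifting up or down by more than 3 SD of buffer-only wells, on both duplicate plates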
HEK293 MPD ctr-2: counter-screen for TRPC6 modulators: effect in parental HEK293 cells; shares compounds with TRPC6 inhibitor; membrane potential dye fluorescence; membrane potential signal change, % at 10 µM; hit rate 51% among 2,400;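 active = membrane potential signal moves up or down beyond 5 SD from buffer-only wells, on both duplicate plates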
HEK293 MPD ctr 2-2: parental HEK293 nonspecific activity of TRPC6 modulators, second screen; shares compounds with TRPC6 inhibitor; membrane potential dye fluorescence; after compound, maximal acetylcholine stimulation; hit rate 14% among 2,400; AID 488926; inhibition, % at 10 µM;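 active = membrane potential signal drops by more than 5 SD from the mean control signal, in both duplicate plates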
TRPC4/MOR mod: tests whether TRPC6 modulators also affect mouse TRPC4. hit rate 69% among 2,400. shares compounds with TRPC6 inhibitor. HEK293 TRPC4/mu-opioid, membrane potential fluorescence. percent change from control (negative = decrease, positive = increase), % at 10 µM;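 active = membrane potential signal moved up or down beyond 5 SD of buffer control wells, in both duplicate plates, actives on both sides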
TRPC4/MOR inh 2: second check of whether TRPC6 modulators also affect mouse TRPC4 | shares compounds with TRPC6 inhibitor | HEK293 TRPC4/mu-opioid, membrane potential dye fluorescence; stimulated with maximal-effect DAMGO | inhibition, % at 10 µM | hit rate 55% among 2,400 | AID 488928;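 active = drop in membrane potential signal beyond 5 SD of the control wells in both duplicate plates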;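 note: TRPC4 counter screen for TRPC6 hits run under conditions tuned for TRPC6 not TRPC4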
TRPC6 inh conf: confirmation of mouse TRPC6 inhibitors. hit rate 43% among 3,300. shares compounds with TRPC6 inhibitor. HEK293-TRPC6, membrane potential dye, ACh-evoked depolarization. inhibition, % at 10 µM;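 active = fluorescence ratio falls more than 5 SD below the full-stimulation control mean, in both duplicate runs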;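 note: integrated fluorescence ratio of peak minus minimum over baseline after agonist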
TRPC6 act confirm: confirmation of mouse TRPC6 activators. shares compounds with TRPC6 inhibitor. HEK293-TRPC6 membrane potential dye fluorescence, FDSS. activation, % at 10 µM. hit rate 11% among 2,800;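 active = ratio signal rise beyond 5 SD above unstimulated control wells' mean, seen in both duplicate runs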
Hits are given with their value; 0 = inactive; - = not tested or not shown; + = active, no number. Sampled rows, rich in hits. Any-hit rate of the full collection: about 2.3%.

SMILES	TRPC4 agonist	TRPC4 inh	TRPC6 activator	TRPC4 PAM	TRPC6 inhibitor	HEK293 MPD ctr-2	HEK293 MPD ctr 2-2	TRPC4/MOR mod	TRPC4/MOR inh 2	TRPC6 inh conf	TRPC6 act confirm	others
N#Cc1c(Cl)nsc1NC(=O)c1ccccc1	0	0	0	0	-5.29	255.5%	0	101.0%	79.5%	71.0%	-
COc1ccc(CCn2c(SCCN3CCCCC3)nc3ccccc3c2=O)cc1OC	0	0	0	0	-9.2	-	-	-	-	59%	0	TRPC4 spec 2=36%;TRPC4 spec=-13%;HEK293 MPD ctr 2-1=0;HEK293 MPD ctr-1=-153%
Cc1cc(C)cc(N(CC(=O)NC(C)(C)C)C(=O)CNC(=O)c2cccs2)c1	0	0	0	0	-5.43	0	0	0	0	0	0
CN(C)CCCNc1nc(-c2ccccc2)nc2ccccc12	0	0	0	0	-7.7	-	-	-	-	65%	0	TRPC4 spec 2=40%;TRPC4 spec=-27%;HEK293 MPD ctr 2-1=0;HEK293 MPD ctr-1=-347%
COCCn1c(SCC(=O)NCCc2ccccc2)nc2c([nH]c3ccccc32)c1=O	0	0	0	0	0	-	-	-	-	-	-
CN(CCC#N)C(=O)COC(=O)c1ccc2c(c1)C(=O)N(C1CCCCC1)C2=O	0	0	0	0	0	-	-	-	-	-	-
CC(=O)c1c(C)nc(-c2ccc(Cl)cc2)nc1NC(=O)C(C)C	0	0	0	0	-6	0	106%	18%	0	72%	-
COC(=O)C1=C(N)OC2=C(C(=O)CC(C)(C)C2)C1c1cc2c(cc1Cl)OCO2 (configuration not stated)	0	0	0	0	-9.3	-	-	-	-	0	0	TRPC4 spec 2=34%;TRPC4 spec=0;HEK293 MPD ctr 2-1=0;HEK293 MPD ctr-1=0
COc1ccc(C(CNc2nc(-c3cccnc3)nc3ccccc23)N(C)C)cc1 (configuration not stated)	188	0	0	0	-7.55	-277.0%	0	-38.5%	90.5%	55.0%	0
Cc1cc(N2CCN(C(=O)c3ccco3)CC2)c2ccccc2n1	0	0	0	0	-6.4	-168.0%	0	-29.0%	28.5%	0	0
COc1cc(/C=C/C(=O)c2ccc3c(c2)OCO3)cc(Cl)c1O	100	0	52.3	0	0	+	+	257.5%	53.5%	-	342.0%
COc1ccccc1OCC(=O)OCC(=O)Nc1sccc1C(N)=O	0	0	0	0	-5.4	0	0	0	0	0	0
CCOc1ccccc1C1NC(=O)CCC1[N+](=O)[O-] (configuration not stated)	0	0	0	0	0	-	-	-	-	-	-
COc1ccccc1OCC(=O)NCCS(=O)(=O)N1CCN(c2ccccc2)CC1	0	0	0	0	-7.5	-	-	-	-	0	0	TRPC4 spec 2=0;TRPC4 spec=0;HEK293 MPD ctr 2-1=0;HEK293 MPD ctr-1=0
